Ten compounds from ChEMBL document CHEMBL3227960, “Inhibition of uptake of catecholamines by benzylamine derivatives” (J Med Chem, 1979) can be followed below.

Structures are written as SMILES.

A short description of experiment [1]: Inhibition of [3H]norepinephrine reuptake at NET in Sprague-Dawley rat brain cortical synaptosomes incubated for 5 mins prior to [3H]norepinephrine addition measured after 3 mins by scintillation counting analysis. The format is subcellular. The settings on record: read-out: I50. Summed up:
(§1)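 Crude P2 synaptosomes from male Sprague-Dawley rat striatum (dopamine) or cerebral cortex (norepinephrine), prepared at 0 °C in 0.32 M sucrose. Tritiated substrate 0.1 μM, 37 °C. Uptake quenched with cold saline plus 100 μM unlabelled substrate, then filtered. 0 °C blanks subtracted. Three inhibitor concentrations, each in triplicate. I50 taken where A0/A1 = 2, by linear regression against concentration.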

The target in experiment [2] is Sodium-dependent dopamine transporter (Rattus norvegicus, UniProt P23977). As to the kind of experiment: Inhibition of [3H]dopamine reuptake at DAT in Sprague-Dawley rat brain striatal synaptosomes incubated for 5 mins prior to [3H]dopamine addition measured after 3 mins by scintillation counting analysis. It counts as subcellular. The settings on record: read-out: I50. The method in brief: as §1
Sequence of Sodium-dependent dopamine transporter (P23977 whole entry): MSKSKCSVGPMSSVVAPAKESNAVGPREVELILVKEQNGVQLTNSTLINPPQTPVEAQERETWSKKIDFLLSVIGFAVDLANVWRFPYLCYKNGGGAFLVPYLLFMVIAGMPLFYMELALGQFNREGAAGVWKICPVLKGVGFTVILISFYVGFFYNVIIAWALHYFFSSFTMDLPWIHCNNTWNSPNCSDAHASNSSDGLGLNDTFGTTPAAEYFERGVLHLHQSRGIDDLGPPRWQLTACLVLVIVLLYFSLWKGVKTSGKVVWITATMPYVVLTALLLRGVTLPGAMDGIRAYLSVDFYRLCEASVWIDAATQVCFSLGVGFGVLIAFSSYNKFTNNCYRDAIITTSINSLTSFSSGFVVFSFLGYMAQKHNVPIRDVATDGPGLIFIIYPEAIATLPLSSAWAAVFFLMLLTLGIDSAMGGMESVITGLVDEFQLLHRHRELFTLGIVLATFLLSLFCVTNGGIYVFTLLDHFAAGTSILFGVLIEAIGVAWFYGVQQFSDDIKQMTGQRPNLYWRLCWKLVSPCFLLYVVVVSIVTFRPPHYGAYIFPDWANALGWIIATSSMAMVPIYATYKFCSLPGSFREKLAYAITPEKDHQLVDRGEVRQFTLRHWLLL

`CCN(CCCl)Cc1ccccc1Br`: the IC50 came out at 0.05 µM in experiment [1] and 5.87 µM in experiment [2].
As for `ClCCNCc1ccccc1Br`, the IC50 was determined as 50.2 µM in experiment [1] and 326 µM in experiment [2].
Take `CCN(CCO)Cc1ccccc1Br`: the IC50 is 78 µM in experiment [1] and 640 µM in experiment [2].
Consider `CCN(CCO)Cc1ccccc1C`, for which the IC50 in experiment [1] turned out to be 137 µM; in experiment [2] it was 1050 µM.
For the compound `CCN(CCCl)Cc1cccc(C)c1`, the IC50 in experiment [1] stood at 0.77 µM; in experiment [2], 28.6 µM.
As for `CCN(CCO)Cc1cccc(C)c1`, the values for the IC50 in experiment [1] and in experiment [2] were 49 µM and 250 µM, respectively.
With `CCN(CCCl)Cc1ccc(C)cc1`, the IC50 in experiment [1] amounted to 3.05 µM; in experiment [2] it was 78.4 µM.
In the case of `CCN(CCCl)Cc1ccccc1OC`, the IC50 turned out to be 31.1 µM in experiment [1] and 303 µM in experiment [2].
As for `CCN(CCCl)Cc1cccc(OC)c1`, the figures for the IC50 in experiment [1] and in experiment [2] were 23.2 µM and 127 µM, respectively.
The like results for `CCN(CCCl)Cc1ccc(OC)cc1` were, in that order, 29.8 µM and 147 µM.
